Results published in ChEMBL document CHEMBL1158044, “Bioactive depsides and anthocyanins from jaboticaba (Myrciaria cauliflora)” (J Nat Prod, 2006).
Each block holds one compound with its values, some of them ahead of it.

Assays:
[1] = Inhibition of IL8 production in cigarette smoke extract treated human SAE cells at 100 uM; format: functional; design: scale not given: the % may be the effect or the level left
In short: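 Primary human small airway epithelial cells, confluent, passages 4-8, kept in 5% CO2 at 37 °C. CSE made by drawing smoke of one unfiltered 2R1 reference cigarette through 25 mL DPBS, set to pH 7.4, filtered and diluted to 5% in growth medium. Compound (100 µM) added 30 min before 5% CSE. After 24 h, supernatant IL-8 read by ELISA. Two-sided Student's t-test, 5% level.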

[2] = Cytotoxicity against human HCT 116 cells after 72 hrs; format: functional, cell-based; conditions: HCT-116, 72 h
In short: (§1)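 Colon cancer cells (10 000) seeded in DMEM with 10% FBS. After 24 h, treated with 1, 5, 10, 30, 50 and 70 µM compound for 72 h in DMEM with 1% FBS. Cells washed with PBS, trypsinized and counted on a Coulter Counter. IC50 derived. EGCG and Polyphenon E served as positive controls.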

SW480 = test: Cytotoxicity against human SW480 cells after 72 hrs; format: functional, cell-based; conditions: SW480, 72 h; in short: as §1
[3] = Antiradical activity assessed as DPPH radical scavenging activity; format: physicochemical
In short: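 DPPH radical scavenging done per an earlier method with 400 µM DPPH. Tested on extracts, fractions and pure compounds, with gallic acid as positive control. IC50 reported.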

[4] = Inhibition of IL8 production in human SAE cells at 100 uM; format: functional; design: Activity: scale not given: the % may be the effect or the level left
In short: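 Confluent human small airway epithelial cells (passages 4-8, 5% CO2, 37 °C) given compound at 100 µM without smoke extract. IL-8 in supernatant measured by ELISA after 24 h. Significance by two-sided Student's t-test at the 5% level.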

HT-29 = test: Cytotoxicity against human HT-29 cells after 72 hrs; format: functional, cell-based; conditions: HT-29, 72 h; in short: as §1

Structure (SMILES): OC[C@H]1O[C@@H](Oc2cc3c(O)cc(O)cc3[o+]c2-c2cc(O)c(O)c(O)c2)[C@H](O)[C@@H](O)[C@@H]1O
- Activity [1]: 96%
- IC50 [2]: 12 µM
- IC50 (SW480): 20 µM

- IC50 [3]: 61.8 µM
Structure (SMILES): O=C(O)Cc1c(O)cc(O)cc1OC(=O)c1ccc(O)c(O)c1
- Activity [4]: 74.9%
- Activity [1]: 70.3%
- IC50 [2]: 30 µM

- IC50 [3]: 51.4 µM
Structure (SMILES): COC(=O)Cc1c(O)cc(O)cc1OC(=O)c1ccc(O)c(O)c1 [JABOTICABIN]
- inhibition at 100 µM ([4]; Homo sapiens, SAE): 81.3%
- Activity [1]: 47.3%
- IC50 (HT-29): 65 µM

Structure (SMILES): OC[C@H]1O[C@@H](Oc2cc3c(O)cc(O)cc3[o+]c2-c2ccc(O)c(O)c2)[C@H](O)[C@@H](O)[C@@H]1O [KUROMANIN]
- Activity [4]: 65.3%
- Activity [1]: 36.4%
- IC50 (HT-29): 100 µM
- IC50 [2]: 100 µM
- IC50 (SW480): 100 µM
